Reference: ChEMBL document CHEMBL4622869, “Discovery and structure-activity relationships study of positive allosteric modulators of the M3 muscarinic acetylcholine receptor” (Bioorg Med Chem, 2020)

What was measured:
[1] = target: Muscarinic acetylcholine receptor M3 (Homo sapiens) (UniProt P20309); assay: Positive allosteric modulation of recombinant human muscarinic acetylcholine receptor M3 expressed in CHOK1 cells assessed as increase in carbachol-induced intracellular calcium flux at 10 uM preincubated for 5 mins followed by carbachol addition by Fluo4-AM dye based FLIPR assay relative to carbachol; format: functional, cell-based; conditions: CHO-K1
Sequence of Muscarinic acetylcholine receptor M3 (Homo sapiens) (P20309 whole entry, looked up): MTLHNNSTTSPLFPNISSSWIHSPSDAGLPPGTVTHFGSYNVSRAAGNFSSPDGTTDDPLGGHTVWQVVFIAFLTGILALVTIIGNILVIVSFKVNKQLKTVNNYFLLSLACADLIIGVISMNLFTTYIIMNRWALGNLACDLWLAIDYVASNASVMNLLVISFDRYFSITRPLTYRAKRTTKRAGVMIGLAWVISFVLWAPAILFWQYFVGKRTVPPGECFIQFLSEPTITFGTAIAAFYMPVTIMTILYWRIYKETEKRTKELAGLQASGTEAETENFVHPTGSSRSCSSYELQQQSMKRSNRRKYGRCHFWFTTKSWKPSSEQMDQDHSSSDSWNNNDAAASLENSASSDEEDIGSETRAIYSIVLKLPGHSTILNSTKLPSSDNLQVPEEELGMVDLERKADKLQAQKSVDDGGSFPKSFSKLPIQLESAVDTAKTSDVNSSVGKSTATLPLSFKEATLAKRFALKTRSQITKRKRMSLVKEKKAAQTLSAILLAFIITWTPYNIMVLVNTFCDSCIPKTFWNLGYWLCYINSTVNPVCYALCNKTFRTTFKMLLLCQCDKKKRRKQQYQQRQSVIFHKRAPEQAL
Outline: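 CHO-K1 cells stably expressing human or rat M1–M5; M2 and M4 lines also co-express human Gα16. Cells loaded with 3.1 μM Fluo-4 AM in HBSS/20 mM HEPES pH 7.5/BSA/2.5 mM probenecid for ~2 h at room temperature. Test substance at 10 μM final, then carbachol (0.0024 nM–100 μM) ~5 min later; Ca2+ read by FLIPR Tetra. Fold shift = carbachol EC50 without / with test substance, from logistic fits.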

[2] = target: T1, Thrombopoietin receptor (Homo sapiens, UniProt P40238); assay: Agonist activity at recombinant human c-Mpl receptor transfected in BA/F3 cells assessed as increase in cell proliferation by cell counting analysis; format: cell-based; conditions: baf3
T1 sequence (P40238 whole entry): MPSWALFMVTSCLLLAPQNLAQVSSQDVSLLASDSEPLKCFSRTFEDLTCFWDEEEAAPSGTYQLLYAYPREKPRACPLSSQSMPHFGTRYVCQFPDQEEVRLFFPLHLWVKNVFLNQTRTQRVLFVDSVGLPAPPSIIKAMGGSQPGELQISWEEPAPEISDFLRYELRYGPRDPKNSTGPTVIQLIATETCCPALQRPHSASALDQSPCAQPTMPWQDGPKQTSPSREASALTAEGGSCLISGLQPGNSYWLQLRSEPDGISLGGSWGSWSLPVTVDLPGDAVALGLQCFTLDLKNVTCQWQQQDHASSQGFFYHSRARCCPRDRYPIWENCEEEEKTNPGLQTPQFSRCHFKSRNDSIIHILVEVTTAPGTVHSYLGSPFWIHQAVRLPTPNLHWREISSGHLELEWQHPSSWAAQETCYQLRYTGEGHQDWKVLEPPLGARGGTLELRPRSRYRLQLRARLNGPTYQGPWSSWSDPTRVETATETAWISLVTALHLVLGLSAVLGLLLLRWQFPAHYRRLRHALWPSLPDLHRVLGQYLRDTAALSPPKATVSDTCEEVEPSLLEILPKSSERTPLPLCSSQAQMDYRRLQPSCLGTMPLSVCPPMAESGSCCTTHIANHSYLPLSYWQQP
Outline: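 Ba/F3 cells stably transfected with human c-Mpl by electroporation with blasticidin selection. 1×10^4 cells/well in RPMI-1640 with 10% FBS, with test substance (100 nM to 10 μM final), overnight at 37°C in 5% CO2. Cell Counting Kit added for about 5 h, then A450 read. Scale: untreated wells 0%, reference c-Mpl agonist at 1 μM 100%. EC30 from logistic regression.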

fold change (FC) [1]	Structure (SMILES)	EC30 [2] [µM]
128	CCC[C@@H]1CCCN1Cc1sc(NC(=O)c2cnc(N3CCC(C(=O)O)CC3)cn2)nc1-c1ccc(OC)c(C(F)(F)F)c1.Cl.Cl	> 10
186	C[C@@H]1CCCN1Cc1sc(NC(=O)c2cnc(N3CCC(C(=O)O)CC3)cn2)nc1-c1cc(Cl)cs1.Cl.Cl	0.35
204	COc1ccc(-c2nc(NC(=O)c3ccc(OCC(=O)O)cc3)sc2CN2CCCC(C)(C)C2)cc1C(F)(F)F	–
39	COc1ccc(-c2nc(NC(=O)c3cnc(C(=O)O)cn3)sc2CN2CCCC(C)(C)C2)cc1C(F)(F)F	–
132	C[C@@H]1CCCN1Cc1sc(NC(=O)c2cnc(N3CCC(C(=O)O)CC3)c(F)c2)nc1-c1cc(Cl)cs1.Cl.Cl	0.0032
73	COc1ccc(-c2nc(NC(=O)c3cnc(N4CCC(C(=O)O)CC4)cn3)sc2CN2CCC[C@H]2C)cc1C(F)(F)F.Cl.Cl	> 10
168	C[C@@H]1CCCN1Cc1sc(NC(=O)c2cnc(N3CCC(C(=O)O)CC3)cn2)nc1-c1cc(Cl)cc(C(F)(F)F)c1.Cl.Cl	0.15
137	COc1ccc(-c2nc(NC(=O)c3cnc(N(C)CC(=O)O)cn3)sc2CN2CCCC(C)(C)C2)cc1C(F)(F)F	–
175	COc1ccc(-c2nc(NC(=O)c3cnc(OCC(=O)O)cn3)sc2CN2CCCC(C)(C)C2)cc1C(F)(F)F	–
94	COc1ccc(-c2nc(NC(=O)c3cnc(N4CCC(C(=O)O)CC4)cn3)sc2CN2CCCC[C@H]2C)cc1C(F)(F)F.Cl.Cl	> 10
2.8	C[C@@H]1CCCN1Cc1sc(NC(=O)C2CCN(c3ccc(C(=O)O)cn3)CC2)nc1-c1cc(Cl)cs1 (racemic)	–
84	COCCN(Cc1sc(NC(=O)c2cnc(N3CCC(C(=O)O)CC3)cn2)nc1-c1ccc(OC)c(C(F)(F)F)c1)CC(C)C.Cl.Cl	> 10
25	COc1ccc(-c2nc(NC(=O)c3cnc(N4CCC(C(=O)O)CC4)cn3)sc2CN2CCC[C@@H]2C)cc1C(F)(F)F.Cl.Cl	> 10
8.9	COc1ccc(-c2nc(NC(=O)c3ccc(O)cc3)sc2CN2CCCC(C)(C)C2)cc1C(F)(F)F	–
118	C[C@@H]1CCCN1Cc1sc(NC(=O)c2cnc(N3CCC(C(=O)O)CC3)cn2)nc1-c1ccc(Cl)c(C(F)(F)F)c1.Cl.Cl	1.72
65	C[C@@H]1CCCN1Cc1sc(NC(=O)c2cnc(N3CCC(C(=O)O)CC3)nc2)nc1-c1cc(Cl)cs1	–
162	COc1ccc(-c2nc(NC(=O)c3cnc(NCC(=O)O)cn3)sc2CN2CCCC(C)(C)C2)cc1C(F)(F)F	–
72	COC[C@@H]1CCCN1Cc1sc(NC(=O)c2cnc(N3CCC(C(=O)O)CC3)cn2)nc1-c1ccc(OC)c(C(F)(F)F)c1.Cl.Cl	> 10
238	COc1ccc(-c2nc(NC(=O)c3cnc(N4CCC(C(=O)O)CC4)cn3)sc2CN2CCCC(C)(C)C2)cc1C(F)(F)F.Cl.Cl	> 10
